High-throughput results as filed in PubChem BioAssay.
SENP8 block-1 = SENP8 protease inhibition | AID 2540 | purified SENP8, Z-RLRGG-aminoluciferin cleavage, luminescence | inhibition, % at 10 µM | 330,000 tested, 1.2% active | Q96LD8; in the data active = inhibition above about 50%
SENP6 inh = SENP6 protease inhibition | Recombinant SENP6 catalytic domain, aminoluciferin luminescence | inhibition, % at 10 µM | 330,000 tested, 1.8% active;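 active = inhibition above about 50% at the single tested dose, limit read from the data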
Target sequence (Q9GZR1 628-1112 limits assumed): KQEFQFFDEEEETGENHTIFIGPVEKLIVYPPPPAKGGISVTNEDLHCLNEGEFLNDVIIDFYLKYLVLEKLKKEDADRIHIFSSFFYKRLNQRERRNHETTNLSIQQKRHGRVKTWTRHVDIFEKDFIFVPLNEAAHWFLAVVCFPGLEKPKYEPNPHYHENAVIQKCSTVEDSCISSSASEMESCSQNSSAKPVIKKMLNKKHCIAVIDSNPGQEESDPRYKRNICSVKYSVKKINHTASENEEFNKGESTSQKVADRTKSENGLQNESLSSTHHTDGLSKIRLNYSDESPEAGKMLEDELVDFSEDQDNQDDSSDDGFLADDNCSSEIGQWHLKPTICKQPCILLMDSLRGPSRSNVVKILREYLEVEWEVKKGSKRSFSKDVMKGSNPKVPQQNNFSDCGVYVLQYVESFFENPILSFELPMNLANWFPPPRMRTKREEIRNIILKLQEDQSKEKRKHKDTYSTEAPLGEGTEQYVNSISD
SENP7 inh = blocks the human protease SENP7; Q9BQF6; recombinant SENP7, Z-RLRGG-aminoluciferin luminescence, 40 min; inhibition, % at 5 µM; 330,000 tested, 1.5% active;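 active = inhibition above about 50% at the single test dose, limit read from the data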
UBC13 inh = inhibitors of human UBC13 polyubiquitin chain formation; P61088; TR-FRET; inhibition, % at 20 µM; 330,000 tested, 0.47% active; AID 485273; in the data active = inhibition above about 45%, passing the limit was not always enough
Target sequence (P61088 whole entry, looked up): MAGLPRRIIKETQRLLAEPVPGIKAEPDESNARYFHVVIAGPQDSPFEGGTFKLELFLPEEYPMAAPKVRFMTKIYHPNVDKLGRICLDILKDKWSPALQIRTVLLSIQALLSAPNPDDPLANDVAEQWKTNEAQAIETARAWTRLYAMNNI
Apaf1 inhib = human Apaf-1 inhibition | 330,000 tested, 0.71% active | inhibition, % at 20 µM | reconstituted apoptosome caspase-3 activity, DEVD-Rh110 fluorescence | AID 489030 | O14727; active = inhibition of at least 40% at 20 µM
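Medium: Hepes buffer, pH 7.5 / System: biochemical Apaf-1 apoptosome reconstitution / Measured by: Rh110 fluorescence, excitation 480 nm, emission 540 nm / Times: compound with Apaf-1, dATP, procaspase-3 30 min, then 50 min reaction, room temperature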
SENP8 block-2 = SENP8 (human) protease inhibition; AID 602440; 360,000 tested, 0.64% active; inhibition, % at 20 µM; Q96LD8; recombinant SENP8, Nedd8 substrate fluorescence; in the data active = inhibition mostly above about 40%, no sharp cut-off; inactive = mostly below about 27%
SENP8 confirm = confirmation of human SENP8 protease inhibitors; shares compounds with SENP7 inh; Recombinant SENP8, Z-RLRGG-aminoluciferin luminescence, 60 min; inhibition, % at 12.5 µM; 6,200 tested, 40% active; AID 488912;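 active = mean inhibition across replicates above about 50%, limit read from the data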
SENP6 conf = human SENP6 inhibition, confirmed. inhibition, % at 12.5 µM. AID 488915. recombinant SENP6, Z-RLRGG-aminoluciferin luminescence. 6,200 tested, 58% active. shares compounds with SENP7 inh
SENP7 conf = confirmation of human SENP7 protease inhibitors | shares compounds with SENP7 inh | recombinant SENP7, Z-RLRGG-aminoluciferin luminescence, 40 min | inhibition, % at 12.5 µM | 6,200 tested, 69% active | AID 488917
Casp3 SENP sel = inhibits human caspase-3 in SENP selectivity test; shares compounds with SENP7 inh; purified caspase-3, Z-DEVD-aminoluciferin luminescence, 60 min; inhibition, % at 12.5 µM; 6,200 tested, 60% active; AID 488918;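 active = mean inhibition above about 50%, limit read from the data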
SENP luc ctr = interferes with luciferase luminescence in SENP counter-screen; shares compounds with SENP7 inh; Pre-incubated SENP8/Z-RLRGG-aminoluciferin, luciferase luminescence interference; inhibition, % at 12.5 µM; 6,200 tested, 39% active;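 active = mean inhibition above about 50% when retested at one dose, limit read from the data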
A number is an active result; 0 = inactive; - = no result shown. In the library only some 3% were active in any assay of this set; here they are far more common.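 Rule for the calls, unless noted: active = mean inhibition above about 50% in the one-dose retest (limit read from the data); inactive = the rest.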

SMILES	SENP8 block-1	SENP6 inh	SENP7 inh	UBC13 inh	Apaf1 inhib	SENP8 block-2	SENP8 confirm	SENP6 conf	SENP7 conf	Casp3 SENP sel	SENP luc ctr
CC1CCCCN1S(=O)(=O)c1ccc(C(=O)Nc2sccc2C(N)=O)cc1 (centres undefined)	85.8	82.9	79.2	0	0	0	87.4	87.7	96.6	74.1	0
COc1cccc(C(C(=O)NC2CCCC2)N(C(=O)c2ccco2)c2ccc(NC(C)=O)cc2)c1OC (centres undefined)	0	0	0	0	0	0	-	-	-	-	-
Cc1ccc(S(=O)(=O)NC[C@H]2O[C@@H](n3cnc4c(N)ncnc43)[C@H](O)[C@@H]2O)cc1	-	-	-	-	-	0	-	-	-	-	-
CN(C)c1ccc(-c2noc(-c3ccccc3O)n2)cc1	0	0	90.0	0	0	0	0	0	0	0	0
COc1ccc2sc(NC(=O)c3ccco3)nc2c1	87	90	0	0	0	0	87	90	97	91	86
CN(Cc1cccc(Cl)c1)C(=O)C1CSC2(C)CCC(=O)N12 (centres undefined)	0	0	0	0	0	0	-	-	-	-	-
N#C/C(=C\c1ccc(N2CCCCC2)c([N+](=O)[O-])c1)c1nn(-c2ccccc2)c(N)c1C#N	0	0	0	0	0	0	-	-	-	-	-
CCCOc1ccc(-c2nnc(-c3ccco3)o2)cc1	78	0	87	0	0	0	0	0	59	0	0
COc1ccc(C(=O)Nc2ccccc2C(=O)O)cc1Cl	94	97	92	0	0	0	96	97	101	95	96
Clc1ccc(OCc2nc(-c3ccncc3)no2)c(Cl)c1	0	55.2	0	0	0	0	0	0	64.9	0	0
CC1CC(C)CN(CCCNC(=O)C2CCN(S(=O)(=O)N3CCCCC3)CC2)C1 (centres undefined)	0	0	101	0	0	0	0	0	0	0	0
Cc1ccc2c(c1)sc(=NC(=O)c1cccs1)n2C	95	93	100	0	0	0	0	75	99	95	0
N/C(=N\OC(=O)c1ccc2c(c1)OCO2)c1cccnc1	51	74	80	0	0	0	58	57	87	88	69
CS/C(N)=N/N=C/c1cc(C)ccc1O	54	0	63	0	0	0	0	60	85	64	66
COc1cccc(/C=N/Nc2nc(C)cc(=O)[nH]2)c1OC	0	0	0	0	0	0	-	-	-	-	-
CC1=NC(=O)C(N=Nc2cccc(O)c2)N1c1ccccc1 (centres undefined)	0	0	0	0	0	0	-	-	-	-	-
COc1ccc(C2=NN(c3ccccc3)C(c3ccc(OC)c(OC)c3)C2)cc1 (centres undefined)	0	0	0	0	0	0	-	-	-	-	-
Fc1cccc(-c2cc3nc4c(c(N5CCOCC5)n3n2)CCCC4)c1	0	0	0	0	0	0	-	-	-	-	-
CCOC(=O)C(C)Oc1c(C(=O)OC)sc2ncccc12 (centres undefined)	0	0	0	0	0	0	-	-	-	-	-
N#C/C(=N\Nc1ccc([N+](=O)[O-])cc1)C(N)=S	91	98	92	0	0	47	97	98	102	97	90
COc1ccc2[nH]c(C(=O)Nc3cccc(C)n3)cc2c1	85.5	91.0	85.6	0	0	0	91.7	92.1	100.5	91.9	58.5
CC1=NN(c2nc(-c3ccc(C)cc3)cs2)C(=O)C1N=Nc1cccc(C)c1 (centres undefined)	0	69	0	0	0	0	0	0	0	0	52
Cc1ccc(/C(N)=N/OC(=O)c2cccs2)cc1	68.3	73.0	67.3	0	0	0	58.4	64.9	91.2	73.0	60.1
O/N=C/c1ccc2ccccc2n1	0	0	0	0	0	0	-	-	-	-	-
O=C(CN1C(=O)NC2(CCOc3ccccc32)C1=O)Nc1ccc(Br)cc1F (centres undefined)	0	0	0	0	0	0	-	-	-	-	-
SMILES	SENP8 block-1	SENP6 inh	SENP7 inh	UBC13 inh	Apaf1 inhib	SENP8 block-2	SENP8 confirm	SENP6 conf	SENP7 conf	Casp3 SENP sel	SENP luc ctr
O=C(Nc1cccc(-c2ccc(N3CCCCC3)nn2)c1)c1ccco1	53.7	76.0	73.1	0	0	0	77.1	73.8	90.8	74.7	72.5
Cc1[nH]n(-c2ccccc2)c(=O)c1C=NCc1ccco1	0	0	0	0	0	-	-	-	-	-	-
O=C(CNC(=O)c1ccccc1Cl)N/N=C/c1ccc([N+](=O)[O-])s1	0	70	0	0	0	0	0	0	0	0	0
COc1ccc(Cl)cc1C(=O)O/N=C(\N)c1ccc(Cl)cc1	0	0	0	0	0	0	-	-	-	-	-
CCOc1ccc(Nc2nc(N)nc(CCl)n2)cc1	0	0	0	0	0	0	-	-	-	-	-
c1ccc(-c2cc(-c3ccccc3)on2)cc1	87.4	0	97.6	0	0	0	0	84.9	0	56.5	0
CC(=O)Nc1nnc(-c2ccco2)o1	0	0	0	0	0	0	-	-	-	-	-
O=C(O)c1cc(N/N=C/c2ccc3c(c2)OCO3)ccc1Cl	69	66	0	0	0	0	0	81	95	63	83
NC(=O)c1ccc(Cn2c(C(=O)c3ccc(Cl)cc3)c3ccccc3[n+]2[O-])cc1	0	0	0	0	0	0	-	-	-	-	-
Cc1ccc(NC(=O)c2cccs2)cc1	0	0	53	0	0	0	0	0	75	65	52
Cc1ccc(NC(=O)c2ccoc2C)cc1C	92	92	97	0	0	0	0	94	101	96	93
COc1cc(CNC(=O)C2CC2)ccc1OCc1ccccc1	0	54.7	0	0	0	0	0	0	77.6	75.8	0
COc1ccc(C(=O)Nc2sc3c(c2C(=O)O)CC(C)(C)OC3)cc1	0	62.6	0	0	0	0	0	55.9	0	50.2	0
COc1ccc(S(=O)(=O)N2CCC(C(=O)N[C@H](C(=O)NCc3ccccc3)C(C)C)CC2)cc1	-	-	-	-	-	0	-	-	-	-	-
CN(C)C(=O)COc1ncnc2sc(-c3ccccc3)cc12	0	0	0	0	0	0	-	-	-	-	-
O=C(O)c1ccc(/C=C/c2ccc3cccc(O)c3n2)cc1	95	95	98	0	0	0	98	99	102	97	78
Cc1ccc(C(=O)Nc2ccc(OCc3ccccc3)cc2)s1	0	0	0	0	0	0	-	-	-	-	-
COc1ccc2oc(C(=O)Nc3nc4ccccc4[nH]3)c(C)c2c1	58.3	78.2	92.9	0	0	0	0	0	95.0	84.5	58.2
Cc1ccc(SCCc2cc[n+](CC(=O)c3ccccc3)cc2)cc1	0	0	0	0	0	0	-	-	-	-	-
O=C(Cc1cccs1)Nc1nc2c(s1)CCCC2	0	0	0	0	0	0	-	-	-	-	-
